Laboratory results from ChEMBL document CHEMBL2375261, “Glycyrrhetinic acid and its analogs: a new class of antifilarial agents” (Bioorg Med Chem Lett, 2013).
≈ marks a conversion by molar mass, not a printed value. Calls of active or inactive are those of the source. No cut-off for these calls is given here.

What was measured:
Brugia malayi [1] = experiment: Antifilarial activity against microfilariae Brugia malayi assessed as inhibition of motility after 24 hrs by microscopic analysis; assay type: functional, organism-based; settings: for IC50: Brugia malayi, 24 h
Procedure, shortened: (§1)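 In vitro, female adult worms and microfilariae of Brugia malayi were scored for motility. LC100 is the concentration giving 100% motility inhibition, which is taken as parasite death. IC50 is the concentration giving 50% motility inhibition. Adult worms were also run in a parallel MTT reduction assay, reported as mean % inhibition.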

Brugia malayi [2] = experiment: Antifilarial activity against female adult Brugia malayi assessed as inhibition of MTT reduction at LC100 concentration after 24 hrs; assay type: functional
Brugia malayi [3] = experiment: Antifilarial activity against female adult Brugia malayi assessed as inhibition of motility after 24 hrs by microscopic analysis; assay type: functional, organism-based; settings: for IC50: Brugia malayi, 24 h; procedure, shortened: as §1
[4] = Cytotoxicity against african green monkey Vero cells; assay type: cell-based; settings: chlorocebus sabaeus
[5] = Selectivity index, ratio of CC50 for african green monkey Vero cells to IC50 for microfilariae Brugia malayi; assay type: functional
Procedure, shortened: (§2)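 Selectivity index was calculated as CC50 (concentration killing 50% of cells) divided by the motility IC50 (concentration giving 50% motility inhibition). This was done separately for female adult worms and for microfilariae of B. malayi.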

Brugia malayi [6] = experiment: Antifilarial activity against adult Brugia malayi infected in jirds assessed as decrease in microfilarial activity isolated from host peritoneal cavity at 25 mg/kg, sc qd for 5 days measured after 7 to 8 days; assay type: functional, organism-based; set-up: dose 25 mg/kg
Procedure, shortened: (§3)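 Jirds (Meriones unguiculatus) infected with B. malayi were dosed s.c. once daily for 5 days, at 100 mg/kg or, for the reference drug, 25 mg/kg; vehicle-treated animals served as controls (4–6 animals per group). Microfilariae in the peritoneal cavity were assessed on days 7/8 after treatment began. Recovered adult worms were counted as % inhibition over untreated control, with % sterile females scored. Data are mean ± SD, compared by Student's t test.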

Brugia malayi [7] = experiment: Antifilarial activity against adult Brugia malayi infected in jirds assessed as reduction in worms recovered from host at 25 mg/kg, sc qd for 5 days measured after 56 days relative to control; assay type: functional, organism-based; set-up: dose 25 mg/kg; procedure, shortened: as §3
[8] = Selectivity index, ratio of CC50 for african green monkey Vero cells to IC50 for female adult Brugia malayi; assay type: functional; procedure, shortened: as §2
Brugia malayi [9] = experiment: Antifilarial activity adult against Brugia malayi infected in jirds assessed as sterile female worms recovered from host at 25 mg/kg, sc qd for 5 days measured after 56 days relative to control; assay type: functional; settings: route subcutaneous; procedure, shortened: as §3
Brugia malayi [10] = experiment: Antifilarial activity against adult Brugia malayi infected in jirds assessed as sterile female worms recovered from host at 100 mg/kg, sc qd for 5 days measured after 56 days relative to control; assay type: functional; settings: route subcutaneous; procedure, shortened: as §3
Brugia malayi [11] = experiment: Ratio of diethylcarbamazine citrate LC100 to compound LC100 for female adult Brugia malayi; assay type: functional
Brugia malayi [12] = experiment: Ratio of diethylcarbamazine citrate IC50 to compound IC50 for female adult Brugia malayi; assay type: functional
Brugia malayi [13] = experiment: Antifilarial activity against adult Brugia malayi infected in jirds assessed as decrease in microfilarial activity isolated from host peritoneal cavity at 100 mg/kg, sc qd for 5 days measured after 7 to 8 days; assay type: functional, organism-based; set-up: dose 100 mg/kg; procedure, shortened: as §3
Brugia malayi [14] = experiment: Antifilarial activity against adult Brugia malayi infected in jirds assessed as reduction in worms recovered from host at 100 mg/kg, sc qd for 5 days measured after 56 days relative to control; assay type: functional; procedure, shortened: as §3
Brugia malayi [15] = experiment: Ratio of diethylcarbamazine citrate IC50 to compound IC50 for microfilariae Brugia malayi; assay type: functional
Meriones unguiculatus = experiment: Toxicity against jird infected with adult Brugia malayi assessed as behavioural change at 100 mg/kg, sc qd for 5 days measured up to 56 days; assay type: organism-based; set-up: dose 100 mg/kg, route subcutaneous; settings: gerbil, in vivo

| Structure (SMILES) | LC100 (Brugia malayi [1]) [µM] | IC50 (Brugia malayi [1]) [µM] | inhibition (INH) (Brugia malayi [2]) [%] | LC100 (Brugia malayi [3]) [µM] | CC50 [4] [µg/mL] | Ratio CC50/IC50 [5] | Activity (Brugia malayi [6]) | Activity (Brugia malayi [7]) | Ratio CC50/IC50 [8] | Activity (Brugia malayi [9]) [%] | IC50 (Brugia malayi [3]) [µM] | Activity (Brugia malayi [10]) [%] | Ratio (Brugia malayi [11]) | Ratio IC50 (Brugia malayi [12]) | Activity (Brugia malayi [13]) | Activity (Brugia malayi [14]) | Ratio IC50 (Brugia malayi [15]) | Activity (Brugia malayi [14]; route subcutaneous) [%] | Activity (Meriones unguiculatus) |
| --- | --- | --- | --- | --- | --- | --- | --- | --- | --- | --- | --- | --- | --- | --- | --- | --- | --- | --- | --- |
| CC1(C)[C@@H](O)CC[C@]2(C)[C@H]3C(=O)C=C4[C@@H]5C[C@@](C)(C(=O)O)CC[C@]5(C)CC[C@@]4(C)[C@]3(C)CC[C@@H]12 [ENOXOLONE] | 12.5 | 1.2 | 21.71 | >100 | – | – | – | – | – | – | – | – | – | – | – | – | – | – | – |
| CC(=O)O[C@H]1CC[C@]2(C)[C@H]3C(=O)C=C4[C@@H]5C[C@@](C)(C(=O)O)CC[C@]5(C)CC[C@@]4(C)[C@]3(C)CC[C@H]2C1(C)C [ACETOXOLONE] | >100 | – | 9.45 | >100 | – | – | – | – | – | – | – | – | – | – | – | – | – | – | – |
| CCCCCCCCCCCC(=O)O[C@H]1CC[C@]2(C)[C@H]3C(=O)C=C4[C@@H]5C[C@@](C)(C(=O)O)CC[C@]5(C)CC[C@@]4(C)[C@]3(C)CC[C@H]2C1(C)C | >100 | – | 10.69 | >100 | – | – | – | – | – | – | – | – | – | – | – | – | – | – | – |
| COC(=O)[C@@]1(C)CC[C@]2(C)CC[C@]3(C)C(=CC(=O)[C@@H]4[C@@]5(C)CC[C@H](OC(C)=O)C(C)(C)[C@@H]5CC[C@]43C)[C@@H]2C1 | 25 | 2.21 | 7.47 | >100 | 7.92 (≈ 15 µM) | 3.58 | – | – | – | – | – | – | – | – | – | – | – | – | – |
| CCOC(=O)[C@@]1(C)CC[C@]2(C)CC[C@]3(C)C(=CC(=O)[C@@H]4[C@@]5(C)CC[C@H](OC(C)=O)C(C)(C)[C@@H]5CC[C@]43C)[C@@H]2C1 | 50 | 8.84 | 28.78 | >100 | 10.3 (≈ 19 µM) | 1.16 | – | – | – | – | – | – | – | – | – | – | – | – | – |
| CCN(CC)C(=O)N1CCN(C)CC1.O=C(O)CC(O)(CC(=O)O)C(=O)O [DIETHYLCARBAMAZINE CITRATE] | 500 | 354 | 64 | 800 | 9100 | 25.7 | inactive | inactive | 31.5 | 11 | 289 | – | – | – | – | – | – | – | – |
| CCCCCCCCNC(=O)[C@@]1(C)CC[C@]2(C)CC[C@]3(C)C(=CC(=O)[C@@H]4[C@@]5(C)CC[C@H](OC(C)=O)C(C)(C)[C@@H]5CC[C@]43C)[C@@H]2C1 | 100 | 42 | 52.15 | 100 | 106 (≈ 170 µM) | 2.53 | – | – | 6.01 | – | 17.7 | 5 | 8 | 16 | inactive | inactive | – | – | – |
| CC(=O)O[C@H]1CC[C@]2(C)[C@H]3C(=O)C=C4[C@@H]5C[C@@](C)(C(=O)NCc6ccccc6)CC[C@]5(C)CC[C@@]4(C)[C@]3(C)CC[C@H]2C1(C)C | 50 | 2.21 | 48.79 | 25 | 584 (≈ 970 µM) | 264.06 | – | – | 66.02 | – | 8.84 | 11 | 32 | – | inactive | – | 160 | 54.21 | Non-toxic |
